We go through one molecule from ChEMBL document CHEMBL5661977, “BI 6727, a Polo-like kinase inhibitor with improved pharmacokinetic profile and broad antitumor activity” (Clin Cancer Res, 2009).

Data set [1] in a line: AUC (0 to infinity) in BomTac:NMRI-Foxn1nu mouse at 35 mg/kg, iv by HPLC-MS/MS analysis. In kind it is ADME, organism-based. Conditions: in vivo. The method, boiled down:
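Single i.v. dose: male Wistar rats (n=4) by 5-min infusion, female nude mice (n=3). EDTA plasma was sampled at various times and extracted with internal standard, NaOH, methanol/formic acid and acetonitrile. Analysis by LC-MS/MS (ESI+, C18, ammonium acetate pH 4.0/acetonitrile gradient). Noncompartmental parameters; AUC by trapezoidal rule.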

In data set [2] the test system is HCT-116. Kind of data set: Antitumor activity against human HCT-116 cells xenografted in BomTac:NMRI-Foxn1nu mouse assessed as mitotic index in small intestine at 40 mg/kg, iv. In kind it is functional, organism-based. An outline of the steps:
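Female nude mice bore s.c. HCT 116 tumors (~200 mm³) and received a single i.v. 40 mg/kg dose or vehicle (n=3 per group per time). Tumor, small intestine and large intestine were taken at 6, 24 and 48 h. Frozen sections were stained for pSer10 histone H3 (immunoperoxidase) or by TUNEL. Positive area was calculated as % of tumor cell area; Student's t test.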

The nature of data set [3]: Cmax in BomTac:NMRI-Foxn1nu mouse at 50 mg/kg, po by HPLC-MS/MS analysis. Conditions: in vivo. The data set is classed as ADME, organism-based. The method, boiled down:
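Single oral gavage of BI 6727 suspended in 0.5% hydroxyethyl-cellulose (10 mL/kg) to female nude mice or male Wistar rats. EDTA plasma levels measured over time by HPLC-MS/MS with internal standard. AUC0-24 by trapezoidal rule. Parameters from noncompartmental analysis.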

In data set [4] the test system is HCT-116. As to the kind of experiment: Antitumor activity against human HCT-116 cells xenografted in BomTac:NMRI-Foxn1nu mouse assessed as T/C at 20 mg/kg, iv administered twice a week upto 6 weeks relative to control. The data set is classed as functional. An outline of the steps: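 Female nude mice bore s.c. HCT 116 (2×10^6 cells), NCI-H460 (1×10^6 cells) or serially transplanted CXB1 tumor pieces. At ~50–100 mm³, mice were randomized into groups of 10 and dosed i.v. (0.1 N HCl/saline) or by gavage (0.5% hydroxyethyl-cellulose) at 10 mL/kg. Calipers read thrice weekly, volume = length×width²×π/6. T/C from median volumes on the last day.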

The source made the active and inactive calls. The calls are words filed in the database; no cut-off is given here.

Usually AUC(0-inf) stands for the area under the concentration-time curve extrapolated to infinity. Low readings indicate less exposure, high ones more exposure. As usually defined, the Cmax is the highest concentration seen after dosing. A word on the T/C: it is the ratio of treated to control. As to `CC[C@@H]1C(=O)N(C)c2cnc(Nc3ccc(C(=O)N[C@H]4CC[C@H](N5CCN(CC6CC6)CC5)CC4)cc3OC)nc2N1C(C)C` [VOLASERTIB], the area under the curve AUC(0-inf) in data set [1] turned out to be 100 µM·h. Also, the outcome with HCT-116 [2] was inactive. The same molecule returned a peak concentration (Cmax) in data set [3] of 5.7 µM. For the same molecule, the T/C in the data set with HCT-116 [4] worked out at 1%.
